Bioassay records from PubChem BioAssay.
RAM inhibit: blocks the yeast RAM network; S. cerevisiae dse1pr::URA3 reporter, 5-FOA growth OD615, 2 d; analog-sensitive cbk1-as2 kinase mutant strain; inhibition, % at 50 µM; 190,000 compounds, 1.8% hits;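 active = inhibition above a set limit, 3 SD over mean compound inhibition, cut at about 8.4% in these data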;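 note: 0% = DMSO-only wells with no growth and 100% = 10 µM 1-NA-PP1 full growth; inhibition rescues growth on 5-FOA so higher OD means more RAM inhibition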
ABCB1 inh: blocks JC-1 efflux by human ABCB1 transporter; P08183; CCRF-Adr cells, flow cytometry; inhibition, % at 6.6 µM; 190,000 compounds, 0.067% hits; AID 1326; in the data active = inhibition above about 40%;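 note: 0% = vehicle and 100% = reference inhibitor; higher value means more JC-1 retained so stronger ABCB1 efflux block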
ABCG2 block: inhibitors of human ABCG2 transporter, ABCB1 counter-screen | Q9UNQ0 | IgMXP3 cells, JC-1 efflux, flow cytometry | inhibition, % at 6.6 µM | 190,000 compounds, 0.1% hits | AID 1325;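 active = inhibition above 80%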;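 note: 0% = DMSO and 100% = nicardipine control wells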
Target sequence (Q9UNQ0 whole entry, looked up): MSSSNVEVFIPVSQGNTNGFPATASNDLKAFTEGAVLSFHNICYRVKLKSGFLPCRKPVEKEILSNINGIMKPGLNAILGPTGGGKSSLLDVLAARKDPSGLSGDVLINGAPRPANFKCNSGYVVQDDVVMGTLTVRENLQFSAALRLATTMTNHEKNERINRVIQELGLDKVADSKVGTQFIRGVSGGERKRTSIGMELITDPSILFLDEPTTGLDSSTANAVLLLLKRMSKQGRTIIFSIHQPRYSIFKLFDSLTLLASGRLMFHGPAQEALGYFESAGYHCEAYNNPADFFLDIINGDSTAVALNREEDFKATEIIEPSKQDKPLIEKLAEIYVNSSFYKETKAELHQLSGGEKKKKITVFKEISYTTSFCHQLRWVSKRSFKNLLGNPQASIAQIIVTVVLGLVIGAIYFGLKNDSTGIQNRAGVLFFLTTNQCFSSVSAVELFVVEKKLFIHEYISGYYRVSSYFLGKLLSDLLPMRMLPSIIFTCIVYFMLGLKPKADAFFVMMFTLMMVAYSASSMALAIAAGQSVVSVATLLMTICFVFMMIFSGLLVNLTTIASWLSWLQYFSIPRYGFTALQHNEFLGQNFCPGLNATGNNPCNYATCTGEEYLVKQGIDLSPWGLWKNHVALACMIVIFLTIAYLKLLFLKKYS
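Assay system – ABCG2 IgMXP3 and barcoded ABCB1 CCRF-Adr cell mix · Input – 3 million cells/mL in well · Reagent – JC-1 fluorescent substrate · Compound – single test compound dose, 6.6 µM final · Timing – 10 min exposure at 25 °C with rotation, no wash · Detection – flow cytometry of retained JC-1 fluorescence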
WT yeast gro inh: growth inhibition of WT yeast, mitochondrial fusion screen; mitochondrial fusion phenotypic screen, WT strain; inhibition, % at 10 µM; 190,000 compounds, 2.1% hits; in the data active = inhibition above about 58%; tested in S. cerevisiae
L major viab: Leishmania major promastigote growth inhibition | Leishmania major promastigotes, resazurin fluorescence viability | inhibition, % at 10 µM | 200,000 compounds, 9% hits; in the data active = inhibition above about 50%;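 note: promastigotes grown with compound for 44 hours at 28 °C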
Numbers without * were called inactive; . = not tested or not shown; + = active, no number. Hits are enriched below; roughly 12% of the tested compounds scored in any of these assays.

SMILES	RAM inhibit	ABCB1 inh	ABCG2 block	WT yeast gro inh	L major viab
CC(C)CN1CCN(Cc2cccc3cccnc23)CC1CCO (configuration not stated)	0	0	2	-5	3
CCOc1ccc2c(c1)c(N=Nc1cccc(C(=O)O)c1)c(O)n2C	10*	2	5	-20	45
COc1ccc(/C=C/c2nc(-c3ccccc3O)n[nH]2)cc1	8.8*	0	1	53	-7
O=C(NC(Cc1ccccc1)C(=O)O)c1ccc(S(=O)(=O)N2CCCCC2)cc1 (configuration not stated)	2	0	-1	14	55*
CCN(CC)CC#CCC(O)(c1ccccc1)c1ccc(Br)cc1 (configuration not stated)	0	0	0	10	46
CCN1CCCC1CNC(=O)c1cc2c(-c3cccc(OC)c3)nn(C)c2s1 (configuration not stated)	2	1	19	1	82*
CCOC(=O)c1cc(-c2ccccc2)sc1NC(=O)COC(=O)c1cccc(S(N)(=O)=O)c1	6	1	8	-1	28
CCNC(=O)Nc1ccc(-n2nc(C)c(C(=O)OCC)c2C)nc1	3	0	3	-7	-2
O=C(c1ccccc1F)N1CCN(C2CCC(c3ccccc3)CC2)CC1 (configuration not stated)	0	1	2	-57	97*
Cc1ccc(S(=O)(=O)[N-]c2nc3ccccc3nc2-n2cc[n+](CCC(C)C)c2)cc1	3	0	1	-14	99*
CCOC(=O)C1=C(C)Nc2ccccc2N=C1NC(=O)c1ccc(Cl)c(S(=O)(=O)N2CCCC2)c1	8.7*	3	6	-1	-13
COc1cc(C(=O)OCC(=O)c2c[nH]c3ccccc23)ccc1OCC(=O)N1CCOCC1	2	0	0	6	3
CC1=C(C(=O)Nc2ccccc2)C(c2cccs2)NC(=O)N1 (configuration not stated)	0	0	2	0	-1
CS/C(=C/[N+](=O)[O-])Nc1cccc2c1C(C)CC2(C)C (configuration not stated)	1	0	1	-13	16
CCN(c1ccccc1)S(=O)(=O)c1ccc(OC)c(OC)c1	-1	0	9	-10	-5
COc1cccc(C(=O)Oc2ccc(N3C(=O)CCC3=O)c(C)c2)c1	-1	1	6	8	-5
O=C(NNC(=S)Nc1ccccc1)C1CC1	2	0	6	20	0
COc1ccccc1-c1nnc(SCC(=O)NCc2c(C)c(Cl)cc(C(C)C)c2O)o1	5	1	5	78*	21
Cc1ccccc1CN(C)CC(=O)Nc1c(C)cccc1C(C)C	1	1	5	8	21
Cc1c(Br)c([N+](=O)[O-])nn1CC(=O)Nc1cccc2nonc12	8	0	1	1	-3
Cc1ccc(-n2c(N)c(C#N)c(-c3ccccc3)c(C#N)c2=O)cc1	1	0	1	70*	-3
O=[N+]([O-])c1ccc(NCCCNS(=O)(=O)c2ccc(Cl)cc2)c(Cl)c1	10*	1	5	60*	94*
O=C(Cc1c(Cl)cccc1Cl)NC1=NCCS1	4	0	1	-25	-9
Cc1ccc(C(=O)Nc2nnc(SCC(=O)N3CCCc4ccccc43)s2)cc1	5	0	2	41	-6
CCc1ccc(-c2ccc(SCC(=O)Nc3nnc(C)s3)nn2)cc1	1	2	6	-12	13
SMILES	RAM inhibit	ABCB1 inh	ABCG2 block	WT yeast gro inh	L major viab
CSc1nnc(NC(=O)c2ccc(S(=O)(=O)N(C)C)cc2)s1	3	0	5	0	2
CN1CCN(CC(O)COc2ccc(Cl)cc2)CC1 (configuration not stated)	-1	1	12	9	86*
COc1ccccc1C(=O)Nc1ccc(C)cc1C(=O)c1ccccc1	3	1	14	45	6
Cc1ccc(NC(=O)Cn2cc(S(=O)(=O)c3ccc(F)cc3)c(=O)c3cc(F)ccc32)cc1	8.5*	0	-1	-3	9
COc1ccc(-c2nn(-c3ccccc3)cc2/C=N/NC(N)=S)cc1OC	5	2	17	-13	80*
CC(C)(C)N=C1NC(=NC(C)(C)C)c2ccccc21	1	0	1	5	66*
COc1ccc(CCNC(=O)Cc2cccs2)cc1	1	1	7	-12	56*
COCCCN(C(=S)Nc1cccc(Cl)c1)C(C)c1ccncc1 (configuration not stated)	0	0	-3	-20	63*
CCCOC(=O)c1ccc(OCC(O)CN2CCN(C(=O)c3ccccc3)CC2)cc1 (configuration not stated)	1	0	1	0	-4
Cc1cccc(-c2nc(CN3CCCC(C(=O)NC4CCCC4)C3)c(C)o2)c1 (configuration not stated)	2	0	1	3	8
CCOC(=O)c1ccc(NC(=O)CN2C(=O)C(CC)SC(CC)C2=O)cc1 (configuration not stated)	9.6*	1	11	-32	-4
Cc1ccc2nc(SCC(=O)Nc3cc(C(F)(F)F)ccc3N3CCOCC3)[nH]c2c1	1	2	7	-2	53*
O=C1NC(Nc2nccs2)(C(F)(F)F)C(=O)N1CCc1ccccc1 (configuration not stated)	-1	5	6	-12	1
CCCCOc1ccc(C(=O)C(CN2CCOCC2)c2ccccc2)cc1 (configuration not stated)	0	2	2	19	101*
COc1ccc(-c2nc3ccccn3c2/N=C/c2ccc(OC)c(OC)c2)cc1O	1	15	30	-4	60*
CS(=O)(=O)N(CC(=O)Nc1ccc(F)c(F)c1)c1cccc([N+](=O)[O-])c1	1	1	17	9	11
OCCNCCCCOc1cccc(Br)c1	3	0	1	-8	89*
CCCCNC(=S)N1CCN(c2ccccc2Cl)CC1	-1	0	6	66*	-5
O=C(COc1ccccc1)NNc1c2ccccc2nc2ccccc12	4	0	3	42	30
CC(=O)c1ccc(NC(=O)Cn2nc(C)c([N+](=O)[O-])c2C)cc1	3	0	-1	-2	17
